We go through 13 compounds from ChEMBL document CHEMBL4425193 (Bioorg Med Chem, 2016).

The source made the active and inactive calls. The rule behind the calls is not given here. Positions of bridges follow the written chain, without caps; N, C: chain ends. Non-standard residues stand in square brackets, D forms with d. Residues, ends and D or L forms follow the SMILES beside them. Chains are numbered I, II in the order given. ξ: configuration not given here. Gly(N-piperonyl) = O=C(O)CNCc1ccc2c(c1)OCO2; N(4-MeOBn)Gly = COc1ccc(CNCC(=O)O)cc1; Nrpe = C[C@@H](NCC(=O)O)c1ccccc1; Nlys = NCCCCNCC(=O)O; ξK = NCCCCC(N)C(=O)O

In experiment [1] the test system is HCC4017. The experiment in a line: Cytotoxicity against human HCC4017 cells at 30 uM after 1 day by MTS assay. In kind it is functional, cell-based. In short, it runs like this: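 HCC4017 cells were plated in 96-well format. On the second day compound was added in RPMI/10% FBS with 3% BSA, and each concentration was run in triplicate. MTS reagent was added on day 3 and absorbance was read at 490 nm. The absorbance values at the 30 μM treatment were taken for this readout.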
In general terms: Tetrazolium assays rely on reduction of a dye to a coloured formazan, in cell work by metabolically active cells.

Experiment [2] deals with HCC4017. Nature of the experiment: Cytotoxicity against human HCC4017 cells at 30 uM after 1 day by MTS assay.
The nature of experiment [3]: Displacement of FITC-labeled PPS1D1 from lipid phosphatidylserine assessed as remaining fluorescence at 1 uM incubated for 1 hr by ELISA-like competitive binding assay. A digest of the protocol: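 Lipid PS in hexane (10 μg/ml) was coated into wells and dried at room temperature. Wells were blocked with 1% BSA/PBS for 1 h, then saturated with 200 nM FITC-PPS1D1 in blocking buffer for 1 h at room temperature and washed. Competitor at 1 μM was added for 1 h. After PBS washes, remaining fluorescence was read at 520 nm.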

Experiment [4] deals with HCC4017. Nature of the experiment: Cytotoxicity against human HCC4017 cells at 0.1 to 100 uM after 1 day by MTS assay. The experiment is classed as functional, cell-based. A digest of the protocol:
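HCC4017 lung cancer cells were seeded in clear-bottom 96-well plates. On day 2 they were exposed to compound in RPMI with 10% FBS containing 3% BSA, at eight graded concentrations from 0.1 μM to 100 μM, each in triplicate. On day 3 MTS reagent was added and absorbance was read at 490 nm.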

Experiment [5] relates to HCC4017. Nature of the experiment: Cytotoxicity against human HCC4017 cells after 1 day by MTS assay. In kind it is functional, cell-based. The following applies: HCC4017, 24 h.
Another experiment concerns NCI-H460. Nature of the experiment: Cytotoxicity against human H460 cells after 1 day by MTS assay. The experiment is classed as functional, cell-based. As to conditions: NCI-H460, 24 h.

Turning to `CSCC[C@H](NC(=O)[C@@H](CCCCN)NC(=O)[C@H](CCCCN)NC(=O)CN(CCCCN)C(=O)CN(C)C(=O)CN(C(=O)CN(Cc1ccc2c(c1)OCO2)C(=O)CN[C@H](C)c1ccccc1)[C@H](C)c1ccccc1)C(=O)NCCCCC(NC(=O)[C@H](CCSC)NC(=O)[C@@H](CCCCN)NC(=O)[C@H](CCCCN)NC(=O)CN(CCCCN)C(=O)CN(C)C(=O)CN(C(=O)CN(Cc1ccc2c(c1)OCO2)C(=O)CN[C@H](C)c1ccccc1)[C@H](C)c1ccccc1)C(N)=O` (stereo partly drawn), the outcome in the experiment with HCC4017 [1] and in the experiment with HCC4017 [2] was inactive. Moreover, the inhibition entry in experiment [3] is “inactive”.
With `COc1ccc(CN(CC(=O)N(CCCCN)CC(=O)N[C@@H](CCCCN)C(=O)N[C@H](CCCCN)C(=O)N[C@@H](CCSC)C(=O)NCCCCC(NC(=O)[C@H](CCSC)NC(=O)[C@@H](CCCCN)NC(=O)[C@H](CCCCN)NC(=O)CN(CCCCN)C(=O)CN(Cc2ccc(OC)cc2)C(=O)CN[C@H](C)c2ccccc2)C(N)=O)C(=O)CN[C@H](C)c2ccccc2)cc1` (stereo partly drawn), the result in the experiment on HCC4017 [4] was inactive. Besides, in experiment [3], the inhibition result is “inactive”.
Consider `C=CCN(CC(=O)N[C@@H](CCCCN)C(=O)N[C@H](CCCCN)C(=O)N[C@@H](CCSC)C(=O)NCCCCC(NC(=O)[C@H](CCSC)NC(=O)[C@@H](CCCCN)NC(=O)[C@H](CCCCN)NC(=O)CN(CC=C)C(=O)CN(Cc1ccc(OC)cc1)C(=O)CN(C(=O)CN(Cc1ccc2c(c1)OCO2)C(=O)CN[C@H](C)c1ccccc1)[C@H](C)c1ccccc1)C(N)=O)C(=O)CN(Cc1ccc(OC)cc1)C(=O)CN(C(=O)CN(Cc1ccc2c(c1)OCO2)C(=O)CN[C@H](C)c1ccccc1)[C@H](C)c1ccccc1` (stereo partly drawn), for which the outcome in the experiment with HCC4017 [4] was Active.
On to `COc1ccc(CN(CC(=O)N(CCCCN)CC(=O)N[C@@H](CCCCN)C(=O)N[C@H](CCCCN)C(=O)N[C@@H](CCSC)C(=O)NCCCCC(NC(=O)[C@H](CCSC)NC(=O)[C@@H](CCCCN)NC(=O)[C@H](CCCCN)NC(=O)CN(CCCCN)C(=O)CN(Cc2ccc(OC)cc2)C(=O)CN(C)C(=O)CN(Cc2ccc3c(c2)OCO3)C(=O)CN[C@H](C)c2ccccc2)C(N)=O)C(=O)CN(C)C(=O)CN(Cc2ccc3c(c2)OCO3)C(=O)CN[C@H](C)c2ccccc2)cc1` (stereo partly drawn), for which the result in the experiment with HCC4017 [1] and with HCC4017 [2] was inactive. For the same compound, in experiment [3], the inhibition result is “inactive”.
In the case of `COc1ccc(CN(CC(=O)N(CCCCN)CC(=O)N[C@@H](CCCCN)C(=O)N[C@@H](C)C(=O)N[C@@H](CCSC)C(=O)NCCCCC(NC(=O)[C@H](CCSC)NC(=O)[C@H](C)NC(=O)[C@H](CCCCN)NC(=O)CN(CCCCN)C(=O)CN(Cc2ccc(OC)cc2)C(=O)CN(C(=O)CN(Cc2ccc3c(c2)OCO3)C(=O)CN[C@H](C)c2ccccc2)[C@H](C)c2ccccc2)C(N)=O)C(=O)CN(C(=O)CN(Cc2ccc3c(c2)OCO3)C(=O)CN[C@H](C)c2ccccc2)[C@H](C)c2ccccc2)cc1` (stereo partly drawn) (I: H-[Nrpe][Gly(N-piperonyl)][Nrpe][N(4-MeOBn)Gly][Nlys]KAM[ξK]-NH2 / II: H-[Nrpe][Gly(N-piperonyl)][Nrpe][N(4-MeOBn)Gly][Nlys]KAM; amide I:9-II:C), the outcome with HCC4017 [1] and with HCC4017 [2] was inactive. Also, the inhibition result in experiment [3] is “inactive”.
For `C=CCNCC(=O)N(CCOC)CC(=O)N(CC=C)CC(=O)N(CCOC)CC(=O)N(CC=C)CC(=O)NCC(=O)N[C@H](CCCCN)C(=O)N[C@@H](CCSC)C(=O)NCCCCC(NC(=O)[C@H](CCSC)NC(=O)[C@@H](CCCCN)NC(=O)CNC(=O)CN(CC=C)C(=O)CN(CCOC)C(=O)CN(CC=C)C(=O)CN(CCOC)C(=O)CNCC=C)C(N)=O` (stereo partly drawn), the outcome in the experiment with HCC4017 [4], in the experiment on HCC4017 [1] and in the experiment on HCC4017 [2] was inactive. In experiment [3], the inhibition result is “inactive”.
For orientation: IC50 means the concentration needed to halve the response being measured. In the case of `COc1ccc(CN(CC(=O)N(CCCCN)CC(=O)N[C@@H](CCCCN)C(=O)N[C@H](CCCCN)C(=O)N[C@@H](CCSC)C(=O)NCCCCC(NC(=O)[C@H](CCSC)NC(=O)[C@@H](CCCCN)NC(=O)[C@H](CCCCN)NC(=O)CN(CCCCN)C(=O)CN(Cc2ccc(OC)cc2)C(=O)CN(C(=O)CN(Cc2ccc3c(c2)OCO3)C(=O)CN[C@H](C)c2ccccc2)[C@H](C)c2ccccc2)C(N)=O)C(=O)CN(C(=O)CN(Cc2ccc3c(c2)OCO3)C(=O)CN[C@H](C)c2ccccc2)[C@H](C)c2ccccc2)cc1` (stereo partly drawn), the result with HCC4017 [4], in the experiment with HCC4017 [1] and in the experiment with HCC4017 [2] was Active. Also, the 50% inhibitory concentration (IC50) in the experiment with HCC4017 [5] and in the experiment with NCI-H460 was 5 to 10 µM throughout. Further, in experiment [3], the inhibition entry is “Active”.
As for `COc1ccc(CNCC(=O)N(CCCCN)CC(=O)N[C@@H](CCCCN)C(=O)N[C@H](CCCCN)C(=O)N[C@@H](CCSC)C(=O)NCCCCC(NC(=O)[C@H](CCSC)NC(=O)[C@@H](CCCCN)NC(=O)[C@H](CCCCN)NC(=O)CN(CCCCN)C(=O)CNCc2ccc(OC)cc2)C(N)=O)cc1` (stereo partly drawn), the outcome in the experiment with HCC4017 [4] was inactive. The inhibition result in experiment [3] is “inactive”.
Regarding `COCCN(CC(=O)N[C@@H](CCCCN)C(=O)N[C@H](CCCCN)C(=O)N[C@@H](CCSC)C(=O)NCCCCC(NC(=O)[C@H](CCSC)NC(=O)[C@@H](CCCCN)NC(=O)[C@H](CCCCN)NC(=O)CN(CCOC)C(=O)CN(Cc1ccc(OC)cc1)C(=O)CN(C(=O)CN(Cc1ccc2c(c1)OCO2)C(=O)CN[C@H](C)c1ccccc1)[C@H](C)c1ccccc1)C(N)=O)C(=O)CN(Cc1ccc(OC)cc1)C(=O)CN(C(=O)CN(Cc1ccc2c(c1)OCO2)C(=O)CN[C@H](C)c1ccccc1)[C@H](C)c1ccccc1` (stereo partly drawn), the result in the experiment with HCC4017 [4] was Active.
For `COc1ccc(CN(CC(=O)N(CCCCN)CC(=O)N[C@@H](CCCCN)C(=O)N[C@H](CCCCN)C(=O)N[C@@H](CCSC)C(=O)NCCCCC(NC(=O)[C@H](CCSC)NC(=O)[C@@H](CCCCN)NC(=O)[C@H](CCCCN)NC(=O)CN(CCCCN)C(=O)CN(Cc2ccc(OC)cc2)C(=O)CN(C(=O)CNCc2ccc3c(c2)OCO3)[C@H](C)c2ccccc2)C(N)=O)C(=O)CN(C(=O)CNCc2ccc3c(c2)OCO3)[C@H](C)c2ccccc2)cc1` (stereo partly drawn), the result with HCC4017 [4] was inactive. Also, the inhibition result in experiment [3] was “inactive”.
Take `COc1ccc(CN(CC(=O)N(CCCCN)CC(=O)N[C@@H](CCCCN)C(=O)N[C@H](CCCCN)C(=O)N[C@@H](C)C(=O)NCCCCC(NC(=O)[C@H](C)NC(=O)[C@@H](CCCCN)NC(=O)[C@H](CCCCN)NC(=O)CN(CCCCN)C(=O)CN(Cc2ccc(OC)cc2)C(=O)CN(C(=O)CN(Cc2ccc3c(c2)OCO3)C(=O)CN[C@H](C)c2ccccc2)[C@H](C)c2ccccc2)C(N)=O)C(=O)CN(C(=O)CN(Cc2ccc3c(c2)OCO3)C(=O)CN[C@H](C)c2ccccc2)[C@H](C)c2ccccc2)cc1` (stereo partly drawn): the result in the experiment with HCC4017 [1] and in the experiment with HCC4017 [2] was Active.
As for `CSCC[C@H](NC(=O)[C@@H](CCCCN)NC(=O)[C@@H](N)CCCCN)C(=O)NCCCCC(NC(=O)[C@H](CCSC)NC(=O)[C@@H](CCCCN)NC(=O)[C@@H](N)CCCCN)C(N)=O` (stereo partly drawn), in the experiment with HCC4017 [4], the result was inactive. The inhibition result in experiment [3] was “inactive”.
Consider `CSCC[C@H](NC(=O)[C@@H](CCCCN)NC(=O)[C@H](CCCCN)NC(=O)CNCCCCN)C(=O)NCCCCC(NC(=O)[C@H](CCSC)NC(=O)[C@@H](CCCCN)NC(=O)[C@H](CCCCN)NC(=O)CNCCCCN)C(N)=O` (stereo partly drawn), for which the outcome with HCC4017 [4] was inactive. Further, the inhibition result in experiment [3] is “inactive”.
